Results of several laboratories.
Each line is one published result; the experiments were not run side by side.
Target: Inhibitor of nuclear factor kappa-B kinase subunit epsilon (IKBKE, Homo sapiens, UniProt Q14164)
Sequence (Q14164 1-716, as in one of the studies): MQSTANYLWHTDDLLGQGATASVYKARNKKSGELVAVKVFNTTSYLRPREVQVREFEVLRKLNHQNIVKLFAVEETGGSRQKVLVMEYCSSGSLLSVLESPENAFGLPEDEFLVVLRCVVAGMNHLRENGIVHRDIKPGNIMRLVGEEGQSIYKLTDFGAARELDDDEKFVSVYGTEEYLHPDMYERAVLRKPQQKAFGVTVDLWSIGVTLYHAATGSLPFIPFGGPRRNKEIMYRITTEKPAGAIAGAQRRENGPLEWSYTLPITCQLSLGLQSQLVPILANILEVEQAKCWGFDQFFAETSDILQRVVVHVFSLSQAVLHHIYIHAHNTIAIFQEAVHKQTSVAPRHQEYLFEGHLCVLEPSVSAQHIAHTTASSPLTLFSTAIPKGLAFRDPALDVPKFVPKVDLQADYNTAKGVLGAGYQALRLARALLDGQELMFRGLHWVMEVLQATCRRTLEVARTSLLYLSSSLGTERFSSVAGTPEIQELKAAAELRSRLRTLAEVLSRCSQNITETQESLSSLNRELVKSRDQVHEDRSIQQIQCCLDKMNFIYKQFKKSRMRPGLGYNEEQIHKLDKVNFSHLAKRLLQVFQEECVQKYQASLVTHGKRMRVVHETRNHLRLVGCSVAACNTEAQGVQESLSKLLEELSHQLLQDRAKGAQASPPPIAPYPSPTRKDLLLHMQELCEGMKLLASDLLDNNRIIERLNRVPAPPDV

For C[C@H]1CCN(c2nccc(-c3cnn4ncccc34)n2)C1, the remaining binding was 79% (binding; 1 µM).
The remaining binding of COc1cnc(Nc2cccc(S(N)(=O)=O)c2)nc1N1CCN(c2ccccc2)C(=O)C1 is reported as 50% (binding, competition with immobilised ligand; 1 µM).
For Nc1cnc(N2CCc3cc(S(=O)(=O)Nc4c(F)cc(Cl)cc4F)cc(N4CCCC4=O)c32)nc1, the remaining binding was 95% (cell-free assay, competition with immobilised ligand; 1 µM).
With C[C@@H](c1ccc(-n2cnc3c(N)ncnc32)cc1)N1CCc2nn(C)c(Cc3ccccc3)c2C1=O the remaining binding was 73% (binding, competition with immobilised ligand; 0.1 µM).
With CO[C@H]1CC[C@H](CNc2ccc(S(=O)(=O)NC(=O)c3ccc(N4CCN(CC5=C(c6ccc(Cl)cc6)CC(C)(C)CC5)CC4)cc3Oc3cnc4[nH]ccc4c3)cc2[N+](=O)[O-])CC1 the remaining binding was 100% (cell-free assay, competition with immobilised ligand; 1 µM).
O=C(NCCCN1CCOCC1)c1ccc(Nc2nccc(-c3cc4ccccc4s3)n2)cc1 gave a remaining binding of 96% (binding, competition with immobilised ligand; 1 µM).
Cc1cc(C)c(-n2ccn3nc(-c4cccnc4)cc23)cc1NC(=O)c1cc(C#N)cc(S(F)(F)(F)(F)F)c1 gave a remaining binding of 59.9% (cell-free assay, competition with immobilised ligand; 0.1 µM).
CN(CCCC(F)(F)F)c1nccc(-c2cnn3ncccc23)n1 gave a remaining binding of 100% (binding; 1 µM).
For CCc1ccccc1C(=O)Nc1n[nH]c2c(C)c(F)c(C3C(C#N)=C(C)N(C)C(C)=C3C#N)cc12, the remaining binding was 68% (cell-free assay, competition with immobilised ligand; 1 µM).
CN(C)c1nccc(-c2cnc3ncccn23)n1 gave a remaining binding of 100% (binding; 1 µM).
For CCCOc1ccc([C@@H]2[C@@H](C(=O)O)[C@H](c3ccc4c(c3)OCO4)CN2CC(=O)Nc2c(CC)cccc2CC)cc1, the remaining binding was 85% (cell-free assay, competition with immobilised ligand; 1 µM).
With COc1ncc2cc3ccccc3nc2c1C#N the remaining binding was 97% (cell-free assay, competition with immobilised ligand; 5 µM).
c1cncc(-c2cccc(Nc3nccc(NC4CCCCC4)n3)c2)c1 gave a remaining binding of 41% (binding, competition with immobilised ligand; 10 µM).
CN(C)c1ncc(F)c(-c2cnn3ncccc23)n1 has a remaining binding of 99% (binding; 1 µM).
With O=C(NCC1CCOCC1)c1n[nH]cc1NC(=O)c1c(F)cccc1F the remaining binding was 81% (binding, competition with immobilised ligand; 1 µM).
With N[C@H]1CCN(c2nccc(-c3cnn4ncccc34)n2)C1 the remaining binding was 91% (binding; 1 µM).
Nc1ncc2c(n1)-c1c([nH]c3ccc(C#CC4CC4)cc13)CCCC2 gave a remaining binding of 83% (binding, competition with immobilised ligand; 1 µM).
For O=C(NCCCN1CCOCC1)c1ccc(Nc2ncc(Cl)c(-c3ccc(Cl)s3)n2)cc1, the remaining binding was 52% (binding, competition with immobilised ligand; 1 µM).
With CC(C)(O)c1cncc(-c2nc3ccc(F)cc3n2C2CC2)c1 the remaining binding was 100% (cell-free assay, competition with immobilised ligand; 1 µM).
With F[C@@H]1CCN(c2nccc(-c3cnn4ncccc34)n2)C1 the remaining binding was 100% (binding; 1 µM).
For O=C(c1ccc(Nc2nccc(-c3cc4ccccc4s3)n2)cc1)N1CCC(N2CCCC2)CC1, the remaining binding was 31% (binding, competition with immobilised ligand; 1 µM).
